Measured values as given in ChEMBL document CHEMBL3124880, “4-(3-Chloro-5-(trifluoromethyl)pyridin-2-yl)-N-(4-methoxypyridin-2-yl)piperazine-1-carbothioamide (ML267), a potent inhibitor of bacterial phosphopantetheinyl transferase that attenuates secondary metabolism and thwarts bacterial growth” (J Med Chem, 2014).
Activity calls are given as the source filed them. The calls are words filed in the database; no cut-off is given here.

Columns and labels:
[1] = Inhibition of Bacillus subtilis Sfp-PPTase using rhodamine-CoA/BHQ-2-YbbR as substrate preincubated for 15 mins followed by substrate addition by HTS assay
[2] = target: T1, L-aminoadipate-semialdehyde dehydrogenase-phosphopantetheinyl transferase (Homo sapiens) (UniProt Q9NRN7); experiment: Inhibition of human PPTase up to 125 uM by gel-based fluorescence assay
T1 sequence (whole entry): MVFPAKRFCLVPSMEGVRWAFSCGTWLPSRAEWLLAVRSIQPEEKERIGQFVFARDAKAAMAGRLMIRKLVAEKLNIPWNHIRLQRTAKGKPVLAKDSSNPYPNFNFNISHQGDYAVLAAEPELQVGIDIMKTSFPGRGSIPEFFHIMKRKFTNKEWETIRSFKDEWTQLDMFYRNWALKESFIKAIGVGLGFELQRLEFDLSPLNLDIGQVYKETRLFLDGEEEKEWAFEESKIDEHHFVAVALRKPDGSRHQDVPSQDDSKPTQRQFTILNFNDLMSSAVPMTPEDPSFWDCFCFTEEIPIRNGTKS

HepG2 = experiment: Cytotoxicity against human HepG2 cells assessed as cellular ATP content after 48 hrs by CellTiter-Glo assay; format: cell-based; details: HepG2, 48 h
How it was run: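 HepG2 cells exposed to compound; viability read as cellular ATP by luciferase-coupled CellTiter-Glo.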

Bacillus subtilis [3] = experiment: Antibacterial activity against Bacillus subtilis HM489 assessed as cellular ATP content after 5 hrs by BacTiter-Glo assay; format: functional, organism-based; details: HM489, 5 h
[4] = Inhibition of Bacillus subtilis AcpS-PPTase using rhodamine-CoA/BHQ-2-YbbR as substrate preincubated for 15 mins followed by substrate addition by HTS assay
How it was run: (§1)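 AcpS-PPTase at 100 nM final in 50 mM HEPES-Na pH 7.6, 10 mM MgCl2, 0.01% Nonidet P-40, 0.01% BSA; compound preincubated 15 min at room temperature, then rhodamine-CoA (5 μM final) and BHQ-2-YbbR (12.5 μM final) added. Fluorescence read (525 ex/598 em) at start and after 60 min; difference gives rate.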

Bacillus subtilis [5] = experiment: Antibacterial activity against Bacillus subtilis 168 assessed as disruption of cell membrane integrity at 10 times MIC after 15 mins by Syto9/propidium iodide staining-based BacLight LIVE/DEAD microscopic analysis; format: functional, organism-based; details: subsp. subtilis str. 168
Bacillus subtilis [6] = experiment: Antibacterial activity against Bacillus subtilis 168 assessed as growth inhibition after 16 to 20 hrs by resazurin dye-based assay; format: functional; details: subsp. subtilis str. 168
How it was run: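 Broth microdilution. Test article from 1 μL DMSO in 50 μL cation-adjusted Mueller Hinton II (bacteria) or RPMI 1640 (fungi), plus ~1×10^3 cfu inoculum in the same medium. Incubated 16–20 h at 30–37 °C (48 h for fungi). MIC scored visually as the first well without growth; resazurin added for imaging.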

[7] = Non-competitive inhibition of Bacillus subtilis Sfp-PPTase using CoA/ActACP as substrate preincubated for 10 mins followed by substrate addition measured after 30 mins by HPLC analysis
Bacillus subtilis [8] = experiment: Inhibition of Bacillus subtilis Sfp-PPTase using CoA/apo-ACP as substrate preincubated for 10 mins followed by substrate addition measured after 30 mins by PAGE analysis
How it was run: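 Compound in DMSO added to Sfp at 26.6 nM (in a 1.33× enzyme solution) in HEPES-Na pH 7.6 with MgCl2, NP-40 and BSA, and held 10 min. Reaction started with rhodamine-CoA and apo-actinorhodin-ACP, each 50 μM in a 4× substrate solution. After 30 min at room temperature, quenched with urea/EDTA and resolved by native 20% PAGE.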

Bacillus subtilis [9] = experiment: Reversible inhibition of Bacillus subtilis Sfp-PPTase using rhodamine-CoA/FITC-YbbR as substrate assessed as residual enzyme activity at IC90 preincubated for 30 mins followed by 100 fold dilution and addition of substrate by fluorescence assay
Bacillus subtilis [10] = experiment: Inhibition of Bacillus subtilis Sfp-PPTase
How it was run: (§2)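 qHTS fluorescence assay in 50 mM HEPES-Na pH 7.6, 10 mM MgCl2, 0.01% NP-40, 0.01% BSA. Final enzyme 15 nM Sfp or 100 nM AcpS. Enzyme preincubated with compound 15 min at room temperature, then rhodamine-CoA 5 μM and BHQ-2-YbbR 12.5 μM (final) added. Fluorescence (525 ex/598 em) read at start and after 30 min (Sfp) or 60 min (AcpS); the difference gives the rate. Eight concentrations from 3.6 nM to 114 μM, run in triplicate.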

Bacillus subtilis [11] = experiment: Inhibition of Bacillus subtilis AcpS-PPTase; how it was run: as §2
[12] = Inhibition of AcpS-PPTase (unknown origin); how it was run: as §1
Staphylococcus aureus = experiment: Antibacterial activity against Staphylococcus aureus BK2395 in Swiss Webster mouse septicemia model assessed as increase in survival at 50 mg/kg, ip administered 4 to 48 hrs measured 3 times daily for 14 days; format: functional, organism-based; parameters: dose 50 mg/kg
Liver microsome = experiment: Drug metabolism in human liver microsomes assessed as GSH adduct formation at 50 uM after 60 mins by LC-MS/MS analysis in presence of NADPH; format: ADME; details: 1 h

| Compound | IC50 [1] | further results |
| --- | --- | --- |
| Cc1ccnc(NC(=S)N2CCN(c3cccc(N(C)C)c3)CC2)c1 | 5.8 µM | – |
| FC(F)(F)c1cccc(N2CCN(C(=S)Nc3ccccn3)CC2)c1 | 0.91 µM | – |
| Nc1ncnc2c1ncn2[C@@H]1O[C@H](COP(=O)(O)O)[C@@H](OP(=O)(O)O)[C@H]1O | – | inhibition [2]: Active |
| Cc1cc(C)nc(NC(=S)N2CCN(c3ccc(Cl)c(Cl)c3Cl)CC2)c1 | 0.73 µM | – |
| Cc1cc(C)nc(Nc2nnc(N3CCN(c4cccc(C(F)(F)F)c4)CC3)s2)c1 | ≥ 114 µM | – |
| C/N=c1\nc(-c2ccccc2)n(-c2ccccc2)s1 | – | inhibition [2]: Active |
| Cc1cc(C)nc(NC(=S)N2CCN(c3cc(C(F)(F)F)cc(C(F)(F)F)c3)CC2)c1 | 0.51 µM | – |
| Cc1cc(C)nc(NC(=S)N2CCN(c3cccc(S(C)(=O)=O)c3)CC2)c1 | 2.9 µM | – |
| Cc1ccnc(NC(=S)NC2CCN(c3cccc(C(F)(F)F)c3)CC2)c1 | ≥ 114 µM | – |
| Cc1cc(C)nc(NC(=S)N2CCN(c3cccc(Cl)c3Cl)CC2)c1 | 1.6 µM | – |
| Cc1ccnc(NC(=N)N2CCN(c3cccc(C(F)(F)F)c3)CC2)c1 | ≥ 114 µM | – |
| Cc1cc(C)nc(NC(=S)N2CCNCC2)c1 | 14.5 µM | – |
| Cc1ccnc(NC(=O)N2CCN(c3cccc(C(F)(F)F)c3)CC2)c1 | ≥ 114 µM | IC50 (HepG2): 7 µM; IC50 (Bacillus subtilis [3]): ≥ 114 µM; IC50 [4]: ≥ 114 µM |
| Cc1cc(C)nc(NC(=S)N2CCN(c3ccc(Cl)c(Cl)c3)CC2)c1 | 0.91 µM | – |
| O=C(N[C@H](CO)[C@H](O)c1ccc([N+](=O)[O-])cc1)C(Cl)Cl | – | Activity (Bacillus subtilis [5]): inactive; growth inhibition (GI) (Bacillus subtilis [6]): Active |
| Cetyltrimethylammonium bromide | – | Activity (Bacillus subtilis [5]): Active; growth inhibition (GI) (Bacillus subtilis [6]): Active |
| Cc1ccnc(NC(=S)N2CCN(c3cccc(C(F)(F)F)c3)CC2)c1 | 0.78 µM | IC50 [7]: 0.3 µM; IC50 (HepG2): 14 µM; inhibition (Bacillus subtilis [8]): Dose-dependent effect; IC50 (Bacillus subtilis [3]): 9.8 µM; IC50 [4]: 4.6 µM; inhibition (Bacillus subtilis [9]): Active; inhibition (Bacillus subtilis [10]): Active; inhibition (Bacillus subtilis [11]): Active |
| Cc1ccnc(NC(=S)N2CCN(c3cccc(C(F)(F)F)c3)C[C@@H]2C)c1 | 11.5 µM | – |
| Cc1ccnc(NC(=S)N2CCN(c3ccccc3C(F)(F)F)CC2)c1 | 0.61 µM | IC50 (HepG2): ≥ 114 µM; IC50 (Bacillus subtilis [3]): 9.4 µM; IC50 [4]: 10.2 µM |
| Cc1cc(C)nc(NC(=S)N2CCN(c3ncc(C(F)(F)F)cc3Cl)CC2)c1 | 0.86 µM | IC50 (HepG2): 30 µM; IC50 (Bacillus subtilis [3]): 36.2 µM; IC50 [4]: 18.6 µM |

| Compound | IC50 [1] | further results |
| --- | --- | --- |
| Cc1ccnc(C(=S)N2CCN(c3cccc(C(F)(F)F)c3)CC2)c1 | ≥ 114 µM | – |
| Cc1cc(C)nc(NC(=S)N2CCN(c3cccc(C(F)(F)F)c3)CC2)c1 | 0.51 µM | – |
| Cc1cc(C)nc(NC(=S)N2CCN(S(=O)(=O)c3cccc(C(F)(F)F)c3)CC2)c1 | 0.81 µM | – |
| Cc1ccnc(NC(=S)N2CCN(c3ccc(C(F)(F)F)cc3)CC2)c1 | 1 µM | – |
| CSC(Cc1ccc(Cl)cc1)C(=O)Nc1ccc(Cl)cc1C(=O)O (configuration not stated) | – | IC50 [12]: 1.4 µM |
| Cc1cc(C)nc(NC(=S)N2CCN(c3cc(C#N)cc(C#N)c3)CC2)c1 | 0.65 µM | – |
| Cc1cccc(NC(=S)N2CCN(c3cccc(C(F)(F)F)c3)CC2)c1 | ≥ 114 µM | – |
| CN[C@H](CC(C)C)C(=O)N[C@H]1C(=O)N[C@@H](CC(N)=O)C(=O)N[C@H]2C(=O)N[C@H]3C(=O)N[C@H](C(=O)N[C@H](C(=O)O)c4cc(O)cc(O)c4-c4cc3ccc4O)[C@H](O)c3ccc(c(Cl)c3)Oc3cc2cc(c3O[C@@H]2O[C@H](CO)[C@@H](O)[C@H](O)[C@H]2O[C@H]2C[C@](C)(N)[C@H](O)[C@H](C)O2)Oc2ccc(cc2Cl)[C@H]1O | – | Activity (Staphylococcus aureus): Active |
| FC(F)(F)c1cccc(N2CCN(C(=S)Nc3cc(C(F)(F)F)ccn3)CC2)c1 | ≥ 114 µM | – |
| Cc1ccnc(NC(=S)Nc2cccc(C(F)(F)F)c2)c1 | 22.9 µM | – |
| Cc1cc(C)nc(NC(=S)N2CCN(c3cc(Cl)cc(Cl)c3)CC2)c1 | 0.85 µM | – |
| Cc1ccnc(NC(=S)N2CC3CN(c4cccc(C(F)(F)F)c4)CC3C2)c1 (configuration not stated) | 0.73 µM | – |
| Cc1ccnc(NC(=S)NCCNc2cccc(C(F)(F)F)c2)c1 | ≥ 114 µM | – |
| Cc1ccnc(NC(=S)N2CCCN(c3cccc(C(F)(F)F)c3)CC2)c1 | 1.6 µM | – |
| FC(F)(F)c1cccc(N2CCN(C(=S)Nc3ccc4ccccc4n3)CC2)c1 | 1.5 µM | – |
| Cc1ccnc(NC(=S)NCCN(C)c2cccc(C(F)(F)F)c2)c1 | ≥ 114 µM | – |
| Cc1ccnc(NC(=S)NC2CN(c3cccc(C(F)(F)F)c3)C2)c1 | ≥ 114 µM | – |
| Cc1ccnc(CC(=S)N2CCN(c3cccc(C(F)(F)F)c3)CC2)c1 | 5.76 µM | – |
| Cc1ccnc(NC(=S)N2CCN(c3cccc(C(F)(F)F)c3)C2)c1 | 0.81 µM | – |
| Cc1cc(C)nc(NC(=S)N2CCN(Cc3cccc(C(F)(F)F)c3)CC2)c1 | 11.5 µM | – |

| Compound | IC50 [1] | further results |
| --- | --- | --- |
| FC(F)(F)c1cccc(N2CCN(C(=S)Nc3ccc4cccnc4n3)CC2)c1 | 1 µM | – |
| Cc1cc(C)nc(NC(=S)N2CCN(c3cc(F)cc(F)c3)CC2)c1 | 1.3 µM | – |
| Cc1cc(C)nc(NC(=S)N2CCN(c3cc(Cl)c(Cl)c(Cl)c3)CC2)c1 | 0.29 µM | – |
| FC(F)(F)c1cccc(N2CCN(C(=S)Nc3ccncc3)CC2)c1 | ≥ 114 µM | – |
| COc1ccnc(NC(=S)N2CCN(c3cccc(C(F)(F)F)c3)CC2)c1 | 1.2 µM | – |
| COC(=O)c1ccnc(NC(=S)N2CCN(c3cccc(C(F)(F)F)c3)CC2)c1 | 11.5 µM | – |
| Cc1ccnc(N(C)C(=S)N2CCN(c3cccc(C(F)(F)F)c3)CC2)c1 | ≥ 114 µM | – |
| Cc1ccnc(NC(=S)N2CCN(C)CC2)c1 | 6.5 µM | – |
| Cc1ccnc(NC(=S)N2CCC(Nc3cccc(C(F)(F)F)c3)CC2)c1 | 0.81 µM | IC50 (HepG2): ≥ 114 µM; IC50 (Bacillus subtilis [3]): 13.2 µM; IC50 [4]: 12.9 µM |
| Cc1cc(C)nc(NC(=S)N2CCN(c3cccc(C#N)c3)CC2)c1 | 1.6 µM | – |
| Cc1cc(C)nc(NC(=S)N2CCN(c3ccc(Cl)cc3C(F)(F)F)CC2)c1 | 0.58 µM | IC50 (HepG2): ≥ 114 µM; Drug metabolism (Liver microsome): Not Active; IC50 (Bacillus subtilis [3]): 18.6 µM; IC50 [4]: 10.2 µM |
| Cc1cc(C)nc(NC(=S)N2CCN(c3ccc(C(F)(F)F)cn3)CC2)c1 | – | IC50 (HepG2): 15.8 µM; IC50 (Bacillus subtilis [3]): 13.2 µM; IC50 [4]: 16.2 µM |
| COc1cccc(NC(=S)N2CCN(c3cccc(C(F)(F)F)c3)CC2)n1 | 1.5 µM | – |
| COc1cc(OC)cc(N2CCN(C(=S)Nc3cc(C)cc(C)n3)CC2)c1 | 2 µM | – |
| Cc1cc(C)nc(NC(=S)N2CCN(c3nnc(C(F)(F)F)s3)CC2)c1 | 1.6 µM | – |
| Cc1cc(C)cc(N2CCN(C(=S)Nc3cc(C)cc(C)n3)CC2)c1 | 1.6 µM | – |
| Cc1cc(C)nc(N/C(=N/C#N)N2CCN(c3cccc(C(F)(F)F)c3)CC2)c1 | ≥ 114 µM | – |
| Cc1cc(C)nc(NC(=C(C#N)C#N)N2CCN(c3cccc(C(F)(F)F)c3)CC2)c1 | ≥ 114 µM | – |
| Cc1cc(C)nc(NC(=S)N2CCN(c3ccc(Cl)cc3Cl)CC2)c1 | 1 µM | – |
